Read-outs that look alike come from different tables or passages of the source.
Key:
S. typhimurium TA98 = assay: Ames test, strain TA98; format: cell-based, Salmonella typhimurium
[1] = tested on: S. typhimurium tester strains (TA98, TA100, and TA102); assay: Ames test, overall over three strains; format: cell-based, Salmonella typhimurium; settings: 5 × 10^–5 to 50 pmol/plate, with or without S9
MCF-7 cells [2] = assay: MCF-7 cell proliferation assay; format: cell-based, human
Summary of the method: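 MCF-7 cells exposed to test compound or E2 at six concentrations from 10–12 to 10–7 M in EA-free medium. Proliferation read as MTT product absorbance at 570 nm. Three independent trials, each in triplicate. % RME2 = 100 × (OD test − OD VC)/(max OD E2 − OD VC). EC50 from curve fitting. EEF = EC50 of E2/EC50 of sample. One-way ANOVA with Dunnett's test versus E2 at each concentration.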

S. typhimurium TA100 = assay: Ames test, strain TA100; format: cell-based, Salmonella typhimurium
chicken embryo = assay: Chicken embryonic assay; format: in vivo; settings: egg injection, day 18
chicken fetal liver = assay: TBARs level; format: in vivo; settings: higher dose (0.5 mM: 450–500 μg/kg)
MCF-7 cells [3] = settings: at 0.001–1 μM when tested from 0.001 to 50 μM; cited from earlier work
S. typhimurium = settings: at 12.1 to 147.8 nmol/plate; cited from earlier work
[4] = TA100 +S9, 5 × 10^–2 pmol/plate
[5] = TA100 +S9, 5 × 10^–3 pmol/plate
[6] = TA100 +S9, 5 × 10^–4 pmol/plate
[7] = TA100 +S9, 5 × 10^–5 pmol/plate
[8] = TA100 -S9, 5 × 10^–2 pmol/plate
[9] = TA100 -S9, 5 × 10^–3 pmol/plate
[10] = TA100 -S9, 5 × 10^–4 pmol/plate
[11] = TA100 -S9, 5 × 10^–5 pmol/plate
[12] = higher dose (0.5 mM: 450–500 μg/kg; E2 0.1 mM: 91 μg/kg)
[13] = lower dose (0.05 mM: 45–50 μg/kg; E2 0.01 mM: 9.1 μg/kg)
[14] = TA102 +S9, 5 × 10^–2 pmol/plate
[15] = TA102 +S9, 5 × 10^–3 pmol/plate
[16] = TA102 +S9, 5 × 10^–4 pmol/plate
[17] = TA102 +S9, 5 × 10^–5 pmol/plate
[18] = TA102 -S9, 5 × 10^–3 pmol/plate
[19] = TA102 -S9, 5 × 10^–4 pmol/plate
[20] = TA102 -S9, 5 × 10^–5 pmol/plate

## O=c1c(O)c(-c2ccc(O)c(O)c2)oc2cc(O)cc(O)c12 [quercetin]
S. typhimurium TA98; TA98 +S9, 0.5 pmol/plate
  MI: 1.1
  number of revertants/plate (M ± SD): 25 ± 13 revertants/plate
S. typhimurium TA98; TA98 +S9, 5 pmol/plate
  MI: 0.8
  number of revertants/plate (M ± SD): 19 ± 10 revertants/plate
S. typhimurium TA98; TA98 +S9, 50 pmol/plate
  MI: 0.8
  number of revertants/plate (M ± SD): 18 ± 13 revertants/plate
S. typhimurium TA98; TA98 +S9, 5 × 10^–2 pmol/plate
  MI: 1.0
  number of revertants/plate (M ± SD): 23 ± 17 revertants/plate
S. typhimurium TA98; TA98 +S9, 5 × 10^–3 pmol/plate
  MI: 1.2
  number of revertants/plate (M ± SD): 27 ± 16 revertants/plate
S. typhimurium TA98; TA98 +S9, 5 × 10^–4 pmol/plate
  MI: 0.8
  number of revertants/plate (M ± SD): 18 ± 13 revertants/plate
S. typhimurium TA98; TA98 +S9, 5 × 10^–5 pmol/plate
  MI: 0.7
  number of revertants/plate (M ± SD): 17 ± 8 revertants/plate
S. typhimurium TA98; TA98 -S9, 0.5 pmol/plate
  MI: 1.3
  number of revertants/plate (M ± SD): 28 ± 1 revertants/plate
S. typhimurium TA98; TA98 -S9, 5 pmol/plate
  MI: 1.2
  number of revertants/plate (M ± SD): 27 ± 11 revertants/plate
S. typhimurium TA98; TA98 -S9, 50 pmol/plate
  MI: 1.3
  number of revertants/plate (M ± SD): 30 ± 2 revertants/plate
S. typhimurium TA98; TA98 -S9, 5 × 10^–2 pmol/plate
  MI: 0.8
  number of revertants/plate (M ± SD): 19 ± 6 revertants/plate
S. typhimurium TA98; TA98 -S9, 5 × 10^–3 pmol/plate
  MI: 1.4
  number of revertants/plate (M ± SD): 31 ± 6 revertants/plate
S. typhimurium TA98; TA98 -S9, 5 × 10^–4 pmol/plate
  MI: 1.2
  number of revertants/plate (M ± SD): 27 ± 3 revertants/plate
S. typhimurium TA98; TA98 -S9, 5 × 10^–5 pmol/plate
  MI: 1.1
  number of revertants/plate (M ± SD): 25 ± 2 revertants/plate
[1]
  Ames test outcome (signs of mutagenicity): signs of mutagenicity
MCF-7 cells [2]; all test concentrations except 10^–11 M, VC + 3 SD = 18%
  % RME2, no detectable EA: < 18%
MCF-7 cells [2]; highest % RME2 (relative maximum % E2) in test range 10^–12–10^–7 M
  max % RME2: 22%
S. typhimurium TA100; TA100 +S9, 0.5 pmol/plate
  MI: 1.2
  number of revertants/plate (M ± SD): 398 ± 8 revertants/plate
S. typhimurium TA100; TA100 +S9, 5 pmol/plate
  MI: 1.2
  number of revertants/plate (M ± SD): 386 ± 12 revertants/plate
S. typhimurium TA100; TA100 +S9, 50 pmol/plate
  MI: 1.1
  number of revertants/plate (M ± SD): 369 ± 12 revertants/plate
S. typhimurium TA100; [4]
  MI: 1.1
  number of revertants/plate (M ± SD): 366 ± 14 revertants/plate
S. typhimurium TA100; [5]
  MI: 1.1
  number of revertants/plate (M ± SD): 367 ± 5 revertants/plate
S. typhimurium TA100; [6]
  MI: 1.1
  number of revertants/plate (M ± SD): 349 ± 8 revertants/plate
S. typhimurium TA100; [7]
  MI: 1.1
  number of revertants/plate (M ± SD): 358 ± 14 revertants/plate
S. typhimurium TA100; TA100 -S9, 0.5 pmol/plate
  MI: 1.0
  number of revertants/plate (M ± SD): 105 ± 11 revertants/plate
S. typhimurium TA100; TA100 -S9, 5 pmol/plate
  MI: 1.0
  number of revertants/plate (M ± SD): 104 ± 8 revertants/plate
S. typhimurium TA100; TA100 -S9, 50 pmol/plate
  MI: 0.9
  number of revertants/plate (M ± SD): 88 ± 8 revertants/plate
S. typhimurium TA100; [8]
  MI: 1.1
  number of revertants/plate (M ± SD): 113 ± 6 revertants/plate
S. typhimurium TA100; [9]
  MI: 1.0
  number of revertants/plate (M ± SD): 103 ± 7 revertants/plate
S. typhimurium TA100; [10]
  MI: 1.0
  number of revertants/plate (M ± SD): 98 ± 7 revertants/plate
S. typhimurium TA100; [11]
  MI: 1.0
  number of revertants/plate (M ± SD): 97 ± 4 revertants/plate
Chicken embryo; [12]
  LSI (liver somatic index): 1.85 ± 0.21%
  REEW (ratio of embryo to egg weight): 0.43 ± 0.057
  mortality rate: 12.5%
  number of dead chicken embryo: 1
  weights: embryo: 24.06 ± 2.35 g
  weights: heart: 0.21 ± 0.05 g
  weights: liver: 0.44 ± 0.01 g
Chicken embryo; [13]
  LSI (liver somatic index): 2.52 ± 0.34%
  REEW (ratio of embryo to egg weight): 0.41 ± 0.035
  malformation rate: 0.0%
  mortality rate: 25.0%
  number of dead chicken embryo: 2
  number of malformation chicken embryo: 0
  weights: embryo: 22.11 ± 2.26 g
  weights: heart: 0.20 ± 0.02 g
  weights: liver: 0.56 ± 0.13 g
Chicken fetal liver
  TBARs value: 62.48 nmol/g
MCF-7 cells [3]
  cell proliferation in the MCF-7 cells: < 120%
S. typhimurium
  mutagenicity in TA98, TA100, and TA102: showed mutagenicity
S. typhimurium TA102; TA102 +S9, 0.5 pmol/plate
  MI: 1.1
  number of revertants/plate (M ± SD): 326 ± 19 revertants/plate
S. typhimurium TA102; TA102 +S9, 5 pmol/plate
  MI: 0.9
  number of revertants/plate (M ± SD): 279 ± 21 revertants/plate
S. typhimurium TA102; TA102 +S9, 50 pmol/plate
  MI: 1.0
  number of revertants/plate (M ± SD): 310 ± 31 revertants/plate
S. typhimurium TA102; [14]
  MI: 1.1
  number of revertants/plate (M ± SD): 337 ± 7 revertants/plate
S. typhimurium TA102; [15]
  MI: 1.2
  number of revertants/plate (M ± SD): 369 ± 13 revertants/plate
S. typhimurium TA102; [16]
  MI: 1.0
  number of revertants/plate (M ± SD): 312 ± 16 revertants/plate
S. typhimurium TA102; [17]
  MI: 0.9
  number of revertants/plate (M ± SD): 291 ± 11 revertants/plate
S. typhimurium TA102; TA102 -S9, 0.5 pmol/plate
  MI: 1.0
  number of revertants/plate (M ± SD): 267 ± 23 revertants/plate
S. typhimurium TA102; TA102 -S9, 5 pmol/plate
  MI: 1.2
  number of revertants/plate (M ± SD): 312 ± 13 revertants/plate
S. typhimurium TA102; TA102 -S9, 50 pmol/plate
  MI: 1.4
  number of revertants/plate (M ± SD): 347 ± 10 revertants/plate
S. typhimurium TA102; [18]
  MI: 1.3
  number of revertants/plate (M ± SD): 325 ± 10 revertants/plate
S. typhimurium TA102; [19]
  MI: 1.2
  number of revertants/plate (M ± SD): 301 ± 16 revertants/plate
S. typhimurium TA102; [20]
  MI: 1.1
  number of revertants/plate (M ± SD): 284 ± 15 revertants/plate

Source: article PMC8851455 (ACS Omega, 2022)
